Source: ChEMBL document CHEMBL1139925, “Synthesis and topoisomerase poisoning activity of A-ring and E-ring substituted luotonin A derivatives” (2007)

Legend:
Format in all cases: functional
[1] = tested on: MCF7; experiment: Growth inhibition of adriamycin-resistant MCF7 cells after 4 days; conditions: Homo sapiens, MCF7, 96 h
Summary of the method: (§1)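 Adherent lines (HeLa S3 in MEM/7% FCS; MCF7 and ADR-Res) seeded at 2 · 10^3 cells per well. After one day, compounds in DMSO were diluted in culture medium over a 5-point range and added. Cells stained with 0.2% crystal violet in 20% ethanol for 1 h, washed, solubilized in 10% acetic acid, A570 read. GI50 = concentration giving 50% growth inhibition versus control.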

[2] = tested on: HeLa; experiment: Growth inhibition of HeLa cells after 4 days; conditions: Homo sapiens, 96 h; summary of the method: as §1
[3] = tested on: MCF7; experiment: Growth inhibition of MCF7 cells after 4 days; conditions: Homo sapiens, MCF7, 96 h; summary of the method: as §1
[4] = tested on: CCRF-CEM; experiment: Growth inhibition of human CEM cells by Alamar blue assay
Summary of the method: (§2)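 Leukemia lines (CEM, topo I-mutant CEM/C2, HL60, topo II-mutant MX2) seeded in 96-well plates. HL60/MX2 were kept in RPMI1640 with 10% FCS, 10 mM Hepes and 2 mM glutamine. After one day, DMSO-dissolved compounds were diluted in medium over a 5-point range and added. GI50 = concentration giving 50% growth inhibition versus control.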

[5] = tested on: CEM/C2; experiment: Growth inhibition of topoisomerase 1 mutated CEM/C2 cells by Alamar blue assay; conditions: Homo sapiens; summary of the method: as §2
[6] = tested on: HL-60; experiment: Growth inhibition of human HL60 cells by Almar blue assay; summary of the method: as §2
[7] = Growth inhibition of topoisomerase 2 mutated mitoxantrone-resistant MX2 cells by Alamar blue assay; conditions: Homo sapiens; summary of the method: as §2
[8] = tested on: CEM/C2; experiment: Ratio of GI50 for camptothecin-resistant human CEM/C2 cells to GI50 for human CEM cells
Summary of the method: (§3)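 Relative resistance index from GI50 values in paired 5-point growth inhibition assays run in parallel: GI50 in the mutant line (CEM/C2 or MX2) divided by GI50 in its parental line (CEM or HL60).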

[9] = tested on: HL-60; experiment: Ratio of GI50 for mitoxantrone-resistant human MX2 cells to GI50 for human HL60 cells; summary of the method: as §3

Row | SMILES | GI50 [1] | GI50 [2] | GI50 [3] | GI50 [4] | GI50 [6] | GI50 [5] | GI50 [7] | RatioGI50 [8] | RatioGI50 [9]
1 | CCN(CC)CCOc1ccc2nc3c(cc2c1)Cn1c-3nc2ccccc2c1=O | 4 µM | 2 µM | 3 µM | 3 µM | 4 µM | 7 µM | 10 µM | 2 | 2.5
2 | CN(C)CCOc1ccc2nc3c(cc2c1)Cn1c-3nc2ccccc2c1=O | 4 µM | 2 µM | 2 µM | 3 µM | 4 µM | 7 µM | 9 µM | 2 | 2
3 | CN(C)Cc1c(O)ccc2nc3c(cc12)Cn1c-3nc2ccccc2c1=O | > 20 µM | 10 µM | 13 µM | 30 µM | 20 µM | > 40 µM | > 40 µM | >1.5 | >2
4 | O=c1c2ccccc2nc2n1Cc1cc3c(CN4CCOCC4)c(O)ccc3nc1-2 | > 20 µM | > 20 µM | > 20 µM | – | – | – | – | – | –
5 | O=c1c2ccccc2nc2n1Cc1cc3cc(O)ccc3nc1-2 [10-HYDROXYLUOTONIN A] | > 20 µM | > 10 µM | > 20 µM | – | – | – | – | – | –
6 | COc1ccc2nc3c(cc2c1)Cn1c-3nc2ccccc2c1=O [10-METHOXYLUOTONIN A] | > 20 µM | > 10 µM | > 20 µM | – | – | – | – | – | –
7 | CC[C@@]1(O)C(=O)OCc2c1cc1n(c2=O)Cc2cc3ccccc3nc2-1 [CAMPTOTHECIN] | 0.01 µM | 0.01 µM | 0.01 µM | 0.002 µM | 0.03 µM | > 1 µM | 0.02 µM | >500 | –
8 | O=C1c2c(O)ccc(O)c2C(=O)c2c(NCCNCCO)ccc(NCCNCCO)c21 [MITOXANTRONE] | – | – | – | – | 0.01 µM | – | 0.13 µM | – | 13

The next lines start with results.

Row | GI50 [1] | GI50 [2] | GI50 [3] | GI50 [4] | GI50 [6] | SMILES | GI50 [5] | GI50 [7] | RatioGI50 [8] | RatioGI50 [9]
9 | > 20 µM | > 20 µM | > 20 µM | – | – | CC(=O)Nc1cccc2c(=O)n3c(nc12)-c1nc2ccccc2cc1C3 [16-ACETAMIDOLUOTONIN A] | – | – | – | –
10 | 3 µM | 2 µM | 2 µM | 6 µM | 15 µM | Nc1cccc2c(=O)n3c(nc12)-c1nc2ccccc2cc1C3 [16-AMINOLUOTONIN A] | > 40 µM | > 40 µM | >7 | >2.5
11 | > 20 µM | > 20 µM | > 20 µM | – | – | O=c1c2cccnc2nc2n1Cc1cc3ccccc3nc1-2 [16-AZALUOTONIN A] | – | – | – | –
12 | 13 µM | > 10 µM | 10 µM | – | – | O=c1c2cccc(Cl)c2nc2n1Cc1cc3ccccc3nc1-2 [16-CHLOROLUOTONIN A] | – | – | – | –
13 | > 20 µM | 12 µM | > 20 µM | – | – | COc1cccc2c(=O)n3c(nc12)-c1nc2ccccc2cc1C3 [16-METHOXYLUOTONIN A] | – | – | – | –
14 | > 20 µM | 6 µM | 10 µM | 9 µM | > 40 µM | O=c1c2cc(O)c(O)cc2nc2n1Cc1cc3ccccc3nc1-2 [17,18-DIHYDROXYLUOTONIN A] | > 40 µM | > 40 µM | >4 | –
15 | > 20 µM | > 10 µM | > 20 µM | – | – | COc1cc2nc3n(c(=O)c2cc1OC)Cc1cc2ccccc2nc1-3 [17,18-DIMETHOXYLUOTONIN A] | – | – | – | –
16 | > 1 µM | > 1 µM | > 1 µM | – | – | CCc1c2c(nc3ccc(OC(=O)N4CCC(N5CCCCC5)CC4)cc13)-c1cc3c(c(=O)n1C2)COC(=O)[C@]3(O)CC [IRINOTECAN] | – | – | – | –
17 | 5 µM | 3 µM | 3 µM | ≥ 40 µM | – | O=c1c2ccccc2nc2n1Cc1cc3ccccc3nc1-2 [LUOTONIN A] | > 40 µM | – | – | –
18 | 0.04 µM | 0.03 µM | 0.05 µM | – | – | CC[C@@]1(O)C(=O)OCc2c1cc1n(c2=O)Cc2cc3c(CN(C)C)c(O)ccc3nc2-1 [TOPOTECAN] | – | – | – | –
